Laboratory results published in the M2OR odorant receptor database.
Numbering of substitutions follows the chain as printed.

What was measured:
Settings in all cases: stereoisomer not certain
OR4F17 (Homo sapiens) = target: T1, OR4F17 (Homo sapiens) (UniProt Q8NGA8)
T1 sequence (whole entry): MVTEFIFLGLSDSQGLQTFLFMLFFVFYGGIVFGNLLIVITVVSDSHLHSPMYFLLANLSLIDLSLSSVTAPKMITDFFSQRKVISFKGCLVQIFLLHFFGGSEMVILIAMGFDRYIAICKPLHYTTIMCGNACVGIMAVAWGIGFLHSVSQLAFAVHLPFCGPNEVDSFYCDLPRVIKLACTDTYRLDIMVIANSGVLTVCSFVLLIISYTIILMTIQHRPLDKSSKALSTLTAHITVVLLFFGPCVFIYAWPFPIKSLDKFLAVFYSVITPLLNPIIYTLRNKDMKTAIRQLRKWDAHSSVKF
Method in brief: (§1)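 Assay methods differ from source to source, frequently being transient luciferase assays in mammalian cell lines. For each receptor–molecule pair, the label responsive (active) applies when the original authors judged the measured signal statistically different from baseline, and non-responsive (inactive) applies otherwise.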

OR4F21 (Homo sapiens) = target: T2, OR4F21 (Homo sapiens) (UniProt O95013)
T2 sequence (whole entry): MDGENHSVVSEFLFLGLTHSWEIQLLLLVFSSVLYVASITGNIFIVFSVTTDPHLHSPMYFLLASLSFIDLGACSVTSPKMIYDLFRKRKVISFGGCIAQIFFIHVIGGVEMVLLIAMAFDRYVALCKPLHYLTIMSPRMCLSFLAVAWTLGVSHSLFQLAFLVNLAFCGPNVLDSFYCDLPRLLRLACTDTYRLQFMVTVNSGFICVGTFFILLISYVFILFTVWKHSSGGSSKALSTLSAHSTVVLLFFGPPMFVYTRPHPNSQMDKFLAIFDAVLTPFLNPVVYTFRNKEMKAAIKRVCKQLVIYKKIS
Method in brief: as §1

OR4F3 (Homo sapiens) = target: T3, OR4F3 (Homo sapiens) (UniProt Q6IEY1)
T3 sequence (whole entry): T2 sequence (whole entry) with F44L, I107V, K310R
Method in brief: as §1

OR4F4 (Homo sapiens) = target: T4, OR4F4 (Homo sapiens) (UniProt Q96R69)
T4 sequence (whole entry): T1 sequence (whole entry) with G15E, R221C, Q293R
Method in brief: as §1

OR4F5 (Homo sapiens) = target: T5, OR4F5 (Homo sapiens) (UniProt Q8NH21)
T5 sequence (whole entry): T1 sequence (whole entry) with G15E, A141T, P160L
Method in brief: as §1

OR4F6 (Homo sapiens) = target: T6, OR4F6 (Homo sapiens) (UniProt Q8NGB9)
T6 sequence (whole entry): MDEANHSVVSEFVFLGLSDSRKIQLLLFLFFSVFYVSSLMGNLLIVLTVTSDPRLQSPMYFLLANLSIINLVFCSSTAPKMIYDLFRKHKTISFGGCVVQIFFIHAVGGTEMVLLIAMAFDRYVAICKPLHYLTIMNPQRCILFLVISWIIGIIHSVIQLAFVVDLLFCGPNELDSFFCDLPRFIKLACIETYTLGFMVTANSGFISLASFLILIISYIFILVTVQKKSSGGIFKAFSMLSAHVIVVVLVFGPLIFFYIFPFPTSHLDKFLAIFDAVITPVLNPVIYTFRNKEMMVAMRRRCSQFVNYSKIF
Method in brief: as §1

OR4K1 (Homo sapiens) = target: T7, OR4K1 (Homo sapiens) (UniProt Q8NGD4)
T7 sequence (whole entry): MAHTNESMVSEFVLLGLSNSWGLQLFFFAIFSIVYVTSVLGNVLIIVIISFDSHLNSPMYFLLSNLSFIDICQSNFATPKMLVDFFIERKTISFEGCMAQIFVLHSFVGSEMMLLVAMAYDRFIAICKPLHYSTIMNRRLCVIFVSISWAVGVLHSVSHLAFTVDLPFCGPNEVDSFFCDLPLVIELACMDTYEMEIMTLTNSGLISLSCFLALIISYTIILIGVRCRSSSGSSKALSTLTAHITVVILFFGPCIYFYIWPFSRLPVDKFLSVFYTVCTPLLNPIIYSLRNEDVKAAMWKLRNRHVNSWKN
Method in brief: as §1

OR4F5 T141A Q293R = tested on: T8, OR4F5 T141A Q293R
T8 sequence (whole entry): T1 sequence (whole entry) with G15E, P160L, Q293R
Method in brief: as §1

OR4F3 R310K = tested on: OR4F3 R310K
Method in brief: as §1

OR4F3 V107I = tested on: OR4F3 V107I
Method in brief: as §1

Measured: odorant receptor agonist call

OR4F3 V107I, sequence (as listed by the source, stated change not applied): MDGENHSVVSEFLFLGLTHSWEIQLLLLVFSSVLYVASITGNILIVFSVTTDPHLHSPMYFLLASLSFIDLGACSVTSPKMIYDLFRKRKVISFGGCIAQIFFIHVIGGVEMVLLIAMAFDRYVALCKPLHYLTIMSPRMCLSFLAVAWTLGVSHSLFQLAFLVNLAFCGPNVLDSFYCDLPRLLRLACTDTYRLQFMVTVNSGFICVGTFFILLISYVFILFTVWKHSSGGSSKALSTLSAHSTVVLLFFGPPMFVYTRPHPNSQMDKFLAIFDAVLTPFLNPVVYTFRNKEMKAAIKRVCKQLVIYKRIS
OR4F3 R310K, sequence (as listed by the source, stated change not applied): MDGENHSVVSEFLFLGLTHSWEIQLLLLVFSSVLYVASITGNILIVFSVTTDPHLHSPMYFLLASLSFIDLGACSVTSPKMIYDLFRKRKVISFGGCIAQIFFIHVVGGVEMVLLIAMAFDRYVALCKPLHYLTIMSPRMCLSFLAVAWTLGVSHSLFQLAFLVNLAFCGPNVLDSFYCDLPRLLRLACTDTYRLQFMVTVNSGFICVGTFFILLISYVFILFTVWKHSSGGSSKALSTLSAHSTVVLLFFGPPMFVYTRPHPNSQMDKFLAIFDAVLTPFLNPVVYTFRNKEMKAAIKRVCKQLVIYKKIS

CC(=O)c1c(C)c([N+](=O)[O-])c(C(C)(C)C)c([N+](=O)[O-])c1C
inactive: OR4F17 (Homo sapiens) | OR4F21 (Homo sapiens) | OR4F3 (Homo sapiens) | OR4F4 (Homo sapiens) | OR4F5 (Homo sapiens) | OR4F6 (Homo sapiens) | OR4K1 (Homo sapiens)

CCC1OC(C)=C(O)C1=O (stereo not given)
inactive: OR4F17 (Homo sapiens) | OR4F21 (Homo sapiens) | OR4F3 (Homo sapiens) | OR4F4 (Homo sapiens) | OR4F5 (Homo sapiens) | OR4F5 T141A Q293R | OR4F6 (Homo sapiens) | OR4K1 (Homo sapiens)

CCC(S)C(C)CO (stereo not given)
inactive: OR4F17 (Homo sapiens) | OR4F21 (Homo sapiens) | OR4F3 (Homo sapiens) | OR4F4 (Homo sapiens) | OR4F5 (Homo sapiens) | OR4F6 (Homo sapiens) | OR4K1 (Homo sapiens)

CC(CO)CS (stereo not given)
inactive: OR4F17 (Homo sapiens) | OR4F21 (Homo sapiens) | OR4F3 (Homo sapiens) | OR4F4 (Homo sapiens) | OR4F5 (Homo sapiens) | OR4F6 (Homo sapiens) | OR4K1 (Homo sapiens)

CCCC(S)CCOC(C)=O (stereo not given)
inactive: OR4F17 (Homo sapiens) | OR4F21 (Homo sapiens) | OR4F3 (Homo sapiens) | OR4F4 (Homo sapiens) | OR4F5 (Homo sapiens) | OR4F5 T141A Q293R | OR4F6 (Homo sapiens) | OR4K1 (Homo sapiens)

CCCCCC(S)C(C)CO (stereo not given)
inactive: OR4F17 (Homo sapiens) | OR4F21 (Homo sapiens) | OR4F3 (Homo sapiens) | OR4F4 (Homo sapiens) | OR4F5 (Homo sapiens) | OR4F6 (Homo sapiens) | OR4K1 (Homo sapiens)

CCCCCC(=O)C(C)C(C)=O (stereo not given)
inactive: OR4F17 (Homo sapiens) | OR4F21 (Homo sapiens) | OR4F3 (Homo sapiens) | OR4F4 (Homo sapiens) | OR4F5 (Homo sapiens) | OR4F6 (Homo sapiens) | OR4K1 (Homo sapiens)

CCCCCCC=CCCC=O
inactive: OR4F17 (Homo sapiens) | OR4F21 (Homo sapiens) | OR4F3 (Homo sapiens) | OR4F3 R310K | OR4F3 V107I | OR4F4 (Homo sapiens) | OR4F5 (Homo sapiens) | OR4F5 T141A Q293R | OR4F6 (Homo sapiens) | OR4K1 (Homo sapiens)

CC1=C(O)C(=O)C(C)O1 (stereo not given)
inactive: OR4F17 (Homo sapiens) | OR4F21 (Homo sapiens) | OR4F3 (Homo sapiens) | OR4F4 (Homo sapiens) | OR4F5 (Homo sapiens) | OR4F5 T141A Q293R | OR4F6 (Homo sapiens) | OR4K1 (Homo sapiens)

CC1=C(O)C(=O)OC1C (stereo not given)
inactive: OR4F17 (Homo sapiens) | OR4F21 (Homo sapiens) | OR4F3 (Homo sapiens) | OR4F4 (Homo sapiens) | OR4F5 (Homo sapiens) | OR4F5 T141A Q293R | OR4F6 (Homo sapiens) | OR4K1 (Homo sapiens)

CCC1OC(=O)C(O)=C1C (stereo not given)
inactive: OR4F17 (Homo sapiens) | OR4F21 (Homo sapiens) | OR4F3 (Homo sapiens) | OR4F4 (Homo sapiens) | OR4F5 (Homo sapiens) | OR4F5 T141A Q293R | OR4F6 (Homo sapiens) | OR4K1 (Homo sapiens)

Cc1cnc(C)c(C)n1
inactive: OR4F17 (Homo sapiens) | OR4F21 (Homo sapiens) | OR4F3 (Homo sapiens) | OR4F4 (Homo sapiens) | OR4F5 (Homo sapiens) | OR4F5 T141A Q293R | OR4F6 (Homo sapiens) | OR4K1 (Homo sapiens)

CC1CCCCCCCCCCCCC(=O)C1 (stereo not given)
inactive: OR4F17 (Homo sapiens) | OR4F21 (Homo sapiens) | OR4F3 (Homo sapiens) | OR4F4 (Homo sapiens) | OR4F5 (Homo sapiens) | OR4F6 (Homo sapiens) | OR4K1 (Homo sapiens)

CC1=NC(C)C(C)S1 (stereo not given)
inactive: OR4F17 (Homo sapiens) | OR4F21 (Homo sapiens) | OR4F3 (Homo sapiens) | OR4F4 (Homo sapiens) | OR4F5 (Homo sapiens) | OR4F5 T141A Q293R | OR4F6 (Homo sapiens) | OR4K1 (Homo sapiens)

CCCCC(S)C(C)CO (stereo not given)
inactive: OR4F17 (Homo sapiens) | OR4F21 (Homo sapiens) | OR4F3 (Homo sapiens) | OR4F4 (Homo sapiens) | OR4F5 (Homo sapiens) | OR4F6 (Homo sapiens) | OR4K1 (Homo sapiens)
